Screens deposited in PubChem by several laboratories.
A selection: hits, their analogues and other compounds. The true share with any hit is near 2.2%.
HDAC3 inh: human HDAC3 inhibition. recombinant HDAC3, fluorogenic peptide/trypsin coupled, fluorescence. 320,000 tested, 0.15% active. inhibition, % at 8.3 µM. O15379; in the data active = inhibition above about 26%, passing the limit was not always enough
Target sequence (O15379 whole entry, looked up): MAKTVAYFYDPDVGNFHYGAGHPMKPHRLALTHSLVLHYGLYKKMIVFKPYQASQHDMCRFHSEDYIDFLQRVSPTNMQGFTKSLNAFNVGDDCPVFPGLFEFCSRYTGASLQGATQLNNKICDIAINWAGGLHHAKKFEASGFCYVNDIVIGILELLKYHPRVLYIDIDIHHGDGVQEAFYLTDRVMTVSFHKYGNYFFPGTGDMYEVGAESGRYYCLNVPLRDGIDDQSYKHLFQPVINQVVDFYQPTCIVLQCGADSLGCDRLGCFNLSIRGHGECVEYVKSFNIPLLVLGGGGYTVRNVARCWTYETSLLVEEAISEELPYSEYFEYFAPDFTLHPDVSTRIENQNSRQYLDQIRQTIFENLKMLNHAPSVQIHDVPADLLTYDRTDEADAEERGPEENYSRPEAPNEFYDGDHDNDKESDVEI
Efflux pump inh: antifungal efflux pump inhibition, Nile Red retention; S. cerevisiae Candida pump triplex; inhibition, % at 10 µM; 330,000 tested, 0.44% active; AID 485275;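 active = plate passing quality check with inhibition over a set limit, or well fluorescence over plate mean plus 4 SD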;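 also: Nile Red retained in pooled yeast measured as flow cytometry median fluorescence; higher means more Nile Red kept so more efflux inhibition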
PolyA inh: yeast polyadenylation inhibition | activity score, % at 12 µM | 300,000 tested, 0.02% active | S. cerevisiae SKY197-pL101 polyadenylation reporter, beta-gal luminescence; efflux-impaired pdr1/pdr3 knockout yeast; score 100 = 6 SD above DMSO;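 active = lowest replicate activity score at least 50, where 100 means six control SD above control mean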;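 also: yeast exposed to compound for 9 h at 30 °C; higher score means more reporter readthrough which indicates perturbed polyadenylation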
T cruzi repl: blocks replication of Trypanosoma cruzi. inhibition, % (no concentration beside the values). AID 1885. 300,000 tested, 1.4% active. T. cruzi beta-gal in NIH3T3, luminescence, 90 h;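 active = mean inhibition across valid replicates above about 55%, limit read from the data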;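 also: signal also drops with host cell toxicity which is not excluded here; higher percent means less beta-gal luminescence so fewer parasites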
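Assay system: NIH/3T3 fibroblasts plus reporter T. cruzi. Amount: NIH/3T3 cells, 5,000 per well. Buffer or medium: DMEM, 2% fetal bovine serum. Doses: compound pinned at 50 nL/well, DMSO. Schedule: ≥90 h infection period, 3 h prior cell attachment. Signal: luminescent β-galactosidase signal after 60 min lysis. Read-out: parasite load inhibition, %.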
AI-2 QS modul: Vibrio harveyi AI-2 quorum sensing modulation | 300,000 tested, 0.4% active | Vibrio harveyi JMH597 AI-2 luminescence/OD600 ratio, 9 h; hits give low values; strain lacks LuxN and CqsS sensors; 0 = neutral-control median | activity change, % at 7.5 µM; in the data active = activity change below about -75%, passing the limit was not always enough;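 also: luminescence divided by OD600 gain over 9 h not by final OD600 alone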
Of the large screens only hits and unclear results are named; the others gave an inactive call.

O=[N+]([O-])c1cccc(P(=O)(O)c2cccc([N+](=O)[O-])c2)c1	none
O=C(/C=C/Nc1nccs1)C(F)(F)Cl	HDAC3 inh 54.0
Nc1cc(=O)[nH]c(SCC(=O)N2CCC(Cc3ccccc3)CC2)n1	none (no result: PolyA inh, T cruzi repl, AI-2 QS modul)
c1ccc(CN2CCCC3(CCCN(Cc4nc(CC5CC5)no4)C3)C2)cc1 (stereo not drawn)	none
CN(CCOc1ccccc1)CC(=O)Nc1ccc(S(=O)(=O)N2CCCC2)cc1	T cruzi repl 56.9
Cc1nc2c(-c3ccc(Cl)cc3)c(C)[nH]n2c(=O)c1Cc1ccccc1	T cruzi repl 63
CCCCCc1ccc(C2=NNC(=O)CC2)cc1	AI-2 QS modul -89
Cc1ccc2[nH]c(=O)c(CN(CCCN(C)C)C(=S)NCCc3ccccc3)cc2c1	T cruzi repl 84
CC1CCCC(NC(=O)Cn2cc(Br)ccc2=O)C1C (stereo not drawn)	none (no result: PolyA inh, T cruzi repl, AI-2 QS modul)
CCCCCCC(=O)N(O)C1CC(=O)N(c2ccc(Cl)cc2)C1=O (stereo not drawn)	HDAC3 inh 63
CN=C(Nc1cc(C)nn1CCC#N)c1ccccc1	none
COc1ccc(C2CC(=O)N3CN(c4ccc(C)c(Cl)c4)CSC3=C2C#N)cc1 (stereo not drawn)	HDAC3 inh 51
O=C(Nc1cccc(-c2nc3ncccc3o2)c1)c1ccccc1	T cruzi repl 60.5
CCOCCCNC(=O)c1ccc(OC2CCN(C(C)=O)CC2)c(OC)c1	none
CCOC(=O)c1c(CN(C)C)n(-c2ccccc2)c2cc(Br)c(OC)cc12	none
O=C(c1ccco1)N1CCCC(c2nc3c(nnn3Cc3c(Cl)cccc3Cl)c(=O)[nH]2)C1 (stereo not drawn)	none (no result: AI-2 QS modul)
CC(C)C[C@H](NC(=O)OC(C)(C)C)C(=O)N/N=C/c1ccc2nccnc2c1	none
O=C(O)c1ccccc1NC(=O)c1ccccc1Nc1ccccc1	none
Cc1sc(N2CCN(S(=O)(=O)c3ccc4c(c3)NC(=O)CO4)CC2)nc1-c1ccccc1	none
Cc1cccc(NS(=O)(=O)c2cc(C(=O)N3CCc4ccccc4C3)ccc2Cl)c1C	T cruzi repl 60
CCc1ccc(NS(=O)(=O)c2c(C(=O)N3CCCCCC3)c(C)n(C)c2C)cc1	none
c1ccc(CN2CCCC3(CCCN(Cc4nc(COc5ccccc5)no4)C3)C2)cc1 (stereo not drawn)	T cruzi repl 61
C=CCNC(=O)N1CCCC(C(=O)c2cccc(OC(C)C)c2)C1 (stereo not drawn)	none
Cc1ccc(/C(=N\O)c2oc3c(C)c4oc(=O)cc(C)c4cc3c2C)cc1	T cruzi repl 58.7
CC(OC(=O)CN1C(=O)c2ccccc2C1=O)C(=O)NC1CCCCC1 (stereo not drawn)	none
Cc1cc(C)c(S(C)(=O)=O)c(NN)n1	none
CC(=NCCc1c(C)[nH]c2ccc(OCc3ccccc3)cc12)C1=C(O)CC(c2ccccc2)CC1=O (stereo not drawn)	T cruzi repl 58
COc1ccc(NS(=O)(=O)c2ccc3c(c2)NC(=O)CO3)cc1	AI-2 QS modul -80.6
Cn1nc(-c2ccccc2)cc1NS(=O)(=O)c1ccc(C#N)cc1	none
CCOC(=O)C1=C(C)NC(C)=C(C(=O)OCC)C1C(=O)OCC(=O)N1CCOCC1	none (no result: PolyA inh, T cruzi repl, AI-2 QS modul)
Cn1ncc2c(O/N=C(\N)c3ccc(C(C)(C)C)cc3)ncnc21	T cruzi repl 64
COc1ccc(C(NC(C)=O)c2ccc3cccnc3c2O)c(OC)c1 (stereo not drawn)	none
CC(=O)N1CC(=O)N=C1SCC(=O)Nc1nc(-c2ccccc2)c(-c2ccccc2)s1	HDAC3 inh 28.5
O=[N+]([O-])c1ccc(N2CCN(S(=O)(=O)c3ccc(Cl)c(Cl)c3)CC2)cc1NCCN1CCOCC1	T cruzi repl 56
Cc1ccc(CNc2ccc(N3CCOCC3)cc2)s1	none
CCCCC(=O)NC(c1ccc(Cl)cc1)c1ccc2cccnc2c1O (stereo not drawn)	T cruzi repl 71.4
CSc1nc(Cl)cc(N2CCOCC2)n1	none
Cc1ccc2c(c1)C1CN(C)CCC1N2C(=S)NC(=O)c1ccc(Br)cc1 (stereo not drawn)	T cruzi repl 64.5
Cc1ccc(/C=N/Nc2ccc(C(=O)O)cc2)s1	AI-2 QS modul -94.7
